# Compound activity from PubChem BioAssay.
# Shown are actives, neighbours in structure and some others; about 2.4% of the full set was active somewhere.
# miR-122 sensor – miR-122 Renilla sensor signal increase in Huh7, primary screen, miR-122 inhibitor project, cell-based, single point, plate reader; Huh7 miR-122 Renilla luciferase sensor, 48 h; neutral wells = 0, positive control = 100; activation (reporter increase), % at 12.5 µM; 340,000 tested, 0.3% active;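 active means mean replicate activation score at least 90 and every replicate individually at or above 90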;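 further: higher luciferase means less miR-122 activity so hits act as miR-122 inhibitors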
# HIV Env fusion – inhibitors of HIV-1 Env-driven cell-cell fusion, primary screen, HeLa-JRFL effector, CEM21 target cells, luciferase; inhibition, % at 12.3 µM; 360,000 tested, 1.1% active; AID 651610, 2012;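 active means mean replicate inhibition score of at least 50 and every replicate individually at or above 50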
# dFosB act-1 – activators of delta FosB homodimer, primary screen, biochemical, fluorescence polarization, TAMRA-CDK5 oligo, single point; Protein FosB (Mus musculus), P13346; purified delta FosB; percent of positive-control signal above neutral wells; activation, % at 25 µM; 340,000 tested, 0.99% active; AID 493131, 2011;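 active means mean activation above about 17%, with every replicate also reaching it, limit read from the data, passing the limit was not always enough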
# Rtt109 HAT inh – inhibitors of C. albicans Rtt109/Vps75 HAT, primary screen, biochemical, ThioGlo CoA-SH fluorescence, plate reader | 330,000 tested, 0.16% active | AID 540336, 2011 | inhibition, % at 34.9 µM | purified Rtt109/Vps75, 4 h;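 active means inhibition of at least 50% in every replicate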
# Target sequence (Q5AAJ8 whole entry, looked up): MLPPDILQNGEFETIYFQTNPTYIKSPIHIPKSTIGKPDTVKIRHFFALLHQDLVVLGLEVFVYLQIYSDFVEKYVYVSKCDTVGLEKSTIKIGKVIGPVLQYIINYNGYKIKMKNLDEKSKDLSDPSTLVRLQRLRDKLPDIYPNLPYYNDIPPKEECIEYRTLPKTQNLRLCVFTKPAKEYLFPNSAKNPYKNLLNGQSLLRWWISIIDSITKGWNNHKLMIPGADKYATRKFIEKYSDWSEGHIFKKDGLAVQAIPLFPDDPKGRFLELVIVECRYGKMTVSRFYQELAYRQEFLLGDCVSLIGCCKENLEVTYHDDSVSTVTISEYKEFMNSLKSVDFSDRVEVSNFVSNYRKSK
# Cneo AK release – Cryptococcus neoformans cell lysis inducers, primary screen, AK release luminescence, single concentration | C. neoformans lysis, adenylate kinase release luminescence, 4 h; normalised: neutral wells 0, clomiphene wells 100 | lysis activity, % at 15 µM | 360,000 tested, 0.2% active;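 active means mean lysis activity across replicates of at least 80%, whatever share of replicates individually reach that level; inactive means mean lysis activity below 80%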
#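 Material – log-phase Cryptococcus neoformans yeast cells · Input – 5 × 10^6 yeast cells/mL · Medium – fresh YPD growth medium · Doses – single compound concentration per well · Timing – static 4 h at 37 °C with compound, 1 h detection · Detection – adenylate kinase release luminescence · Read-out – signal increase indicating cell lysis · Control set – Clomiphene as positive lysis control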
# GSIS activator – GLuc luminescence reporter in INS-1E cells, primary screen for activators of glucose-dependent secretion of insulin; INS-1E GLuc reporter insulin secretion, 2-3 h; activation, % at 16.6 µM; 370,000 tested, 0.61% active; AID 743287, 2014;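 active means lowest replicate activation of at least 40%, so every replicate reaches that level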
# dFosB act-2 – activators of mouse delta FosB DNA binding, confirmation, biochemical, fluorescence polarization, TAMRA-CDK5 oligo, cherry-picked samples. shares compounds with dFosB act-1. activation, % at 24.9 µM. 2,400 tested, under 10 active. purified delta FosB; normalised: neutral wells 0, positive control 100;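 active means highest replicate activation at or above 34% and every replicate reaching that threshold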;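 further: higher polarization means more probe DNA bound by delta FosB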
# Hits are given with their value; . = inactive; / = not tested or not shown.
SMILES,miR-122 sensor,HIV Env fusion,dFosB act-1,Rtt109 HAT inh,Cneo AK release,GSIS activator,dFosB act-2
CNC[C@H]1Oc2c(NC(C)=O)cccc2C(=O)N(C)C[C@@H]1C,/,/,/,/,/,.,/
Nc1ccc(S(=O)(=O)Nc2nccc(/C=C/c3ccccc3F)n2)cc1,.,.,26,.,/,.,.
CC(C)C(=O)Nc1ccccc1N1CCN(S(C)(=O)=O)CC1,.,.,.,.,.,/,/
CCCCN(CCCC)S(=O)(=O)c1ccc(NC(=O)c2ccc([N+](=O)[O-])cc2Cl)cc1,/,.,.,.,/,.,/
COc1ccc(C2Nc3ccccc3C(=O)N2c2ccc(C)cc2)cc1Cn1nc(C)c([N+](=O)[O-])c1C (stereo not given),.,/,.,.,.,.,/
C[C@H]1CN([C@@H](C)CO)S(=O)(=O)c2ccc(C#Cc3ccccc3)cc2O[C@H]1CN(C)C(=O)C1CC1,.,.,/,/,.,.,/
CCC(C)NC(=O)CSC1=Nc2ccccc2C2=NC(CC(=O)NCc3ccccc3)C(=O)N12 (stereo not given),.,.,.,.,.,/,/
CC(C)CC#Cc1ccc2c(c1)O[C@@H](CN(C)Cc1ccccc1F)[C@@H](C)CN([C@@H](C)CO)S2(=O)=O,.,/,/,/,.,.,/
CC(=O)c1sc(NC(=O)c2ccc(F)cc2)nc1-c1ccccc1,/,.,25,.,/,.,.
C[C@H](CO)N1C[C@H](C)[C@H](CN(C)Cc2ccccn2)Oc2ncc(C3=CCCCC3)cc2C1=O,/,.,/,/,.,.,/
COc1ccc(C)cc1NC(=O)Nc1ccc2c(c1)CCC2,/,.,23,.,.,.,.
COc1ccc(NC(=O)Cn2cc(C(=O)c3ccco3)c3ccccc32)cc1,.,.,45,.,.,/,.
Cc1ccc(C(c2cc(Cl)c3cccnc3c2O)N2CCN(C)CC2)cc1 (stereo not given),.,/,.,.,.,/,/
Cc1cc(C)cc(OCC(=O)Nc2ccc(-n3cnnn3)cc2)c1,.,/,33.6,.,.,.,.
CN1CC[C@]23c4ccccc4N[C@H]1[C@]21CCN(C)[C@H]3Nc2ccccc21,.,.,.,.,.,/,/
C[C@H](CO)N1C[C@H](C)[C@@H](CN(C)S(=O)(=O)c2ccccc2)Oc2cc(-c3cccc(F)c3)ccc2S1(=O)=O,.,.,/,/,.,.,/
Cc1ccc(C)c(NC(=O)CCC(=O)NNC(=O)COc2cc(C)ccc2C)c1,/,.,36,.,.,.,.
Cc1ccc2nc(-c3ccc(NC(=O)COC(=O)c4ccc(Br)o4)cc3)sc2c1,.,.,35.3,.,.,.,.
COc1ccc([C@@H]2[C@@H]3C(=O)N(C(C)(C)C)C(=O)[C@@H]3[C@]3(Cc4ccccc4)C(=O)N(c4ccc(OC)cc4)C(=O)N23)cc1,.,.,.,.,.,.,/
CN(C)CCCCCCNC(=O)[C@@H]1C[C@@H]2C(=O)NCC(=O)N2[C@@H]1c1cccc(OCCO)c1,/,.,/,/,.,/,/
O=C(Nc1nccs1)c1cn(-c2ccccc2)nc1-c1ccncc1,.,.,35.9,.,.,.,.
COc1ccccc1NC(=O)N1CCCCN2[C@@H](CO)[C@@H](c3ccc(C#CC4CCCC4)cc3)[C@@H]2C1,.,/,/,/,.,55,/
COc1cccc(C(=O)OCC(=O)N2CCc3ccccc32)c1OC,.,.,.,.,.,.,/
O=C(CSc1c[nH]c2ccccc12)NC1CCCC1,.,.,.,.,.,.,/
Cc1ccc(C(=O)NC(=S)Nc2ccc3[nH]c(=O)[nH]c3c2)c(C)c1,/,.,28,.,/,.,.
Cc1ccc(C(=O)N/N=C\c2ccc(OC(=O)c3cccc(F)c3)cc2)cn1,/,.,31.1,.,.,.,.
COc1ccccc1/C=C/C(=O)NC(=S)Nc1ccc(S(=O)(=O)N(C)c2ccccc2)cc1,.,/,23.8,.,.,/,.
